Assay [1] concerns J774.A1. Put plainly: Antiinflammatory activity in mouse J774A.1 cells assessed as inhibition of lipopolysaccharide-induced TNFalpha production pretreated for 2 hrs at 10 uM before LPS challenge. The class given is functional. A digest of the protocol:
(§1)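 J774A.1 macrophages pretreated 2 h with test agent at 10 μM or vehicle, then stimulated with LPS 0.5 μg/ml for 24 h. Media collected and centrifuged (14,000 rpm, 5 min); TNF-α and IL-6 quantified by mouse ELISA kits. Total protein of viable cell pellets measured by Bio-Rad protein assay. Results expressed as percent of LPS control.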

In assay [2] the test system is J774.A1. Put plainly: Antiinflammatory activity in mouse J774A.1 cells assessed as inhibition of lipopolysaccharide-induced IL6 production pretreated for 2 hrs at 10 uM before LPS challenge. The class given is functional, cell-based. The gist of the method: as §1

Activity calls are given as the source filed them. No cut-off for these calls is given here.

Turning to `COc1cc(/C=C2\CCC/C(=C\c3ccc(O)c(OC)c3)C2=O)ccc1O`, the result in assay [1] and in assay [2] was Active. `COc1cc(/C=C2\CCC/C(=C\c3ccc(OC4CCCCO4)c(OC)c3)C2=O)ccc1OC1CCCCO1` (stereo not drawn): the outcome in assay [1] was Active. For `Cc1ccc(/C=C2\CC/C(=C\c3ccc(C)s3)C2=O)s1`, in assay [1], the outcome was Active.

For the compound `COc1cc(/C=C2\CC/C(=C\c3ccc(O)c(OC)c3)C2=O)ccc1O`, the result in assay [1] and in assay [2] was Active. `COc1cc(/C=C/C(=O)/C=C/c2ccc(O)c(OC)c2)ccc1O`: the outcome in assay [1] and in assay [2] was Active. Regarding `O=C1/C(=C/c2ccc(Br)o2)CCC/C1=C\c1ccc(Br)o1`, the result in assay [1] was Active. As for `C=CCOc1ccc(/C=C2\CCC/C(=C\c3ccc(OCC=C)cc3)C2=O)cc1`, the result in assay [1] was Active. For `COc1cc(/C=C2\CC/C(=C\c3ccc(OC4CCCCO4)c(OC)c3)C2=O)ccc1OC1CCCCO1` (stereo not drawn), the outcome in assay [1] was Active. With `O=C(/C=C/c1ccc(OC2CCCCO2)cc1)/C=C/c1ccc(OC2CCCCO2)cc1` (stereo not drawn), the result in assay [1] was Active. For `CN(C)c1ccc(/C=C2\CCC/C(=C\c3ccc(N(C)C)cc3)C2=O)cc1`, the outcome in assay [1] and in assay [2] was Active. As for `CN(C)c1ccc(/C=C/C(=O)/C=C/c2ccc(N(C)C)cc2)cc1`, the outcome in assay [1] and in assay [2] was Active.

Regarding `CN(C)CCCOc1ccc(/C=C2\CC/C(=C\c3ccc(OCCCN(C)C)cc3)C2=O)cc1`, the outcome in assay [1] and in assay [2] was Active. On to `C=CCOc1ccc(/C=C/C(=O)/C=C/c2ccc(OCC=C)cc2)cc1`, for which, in assay [1], the outcome was Active. Regarding `COc1cc(/C=C/C(=O)CC(=O)/C=C/c2ccc(O)c(OC)c2)ccc1O`, the result in assay [1] was Active. Take `CN(C)c1ccc(/C=C2\CC/C(=C\c3ccc(N(C)C)cc3)C2=O)cc1`: the result in assay [1] and in assay [2] was Active. For the compound `O=C1/C(=C/c2cccs2)CC/C1=C\c1cccs1`, the result in assay [1] was Active.

The values above are taken from ChEMBL document CHEMBL1141592, “Synthesis and anti-inflammatory activities of mono-carbonyl analogues of curcumin” (2008).
